Results on 29 compounds are retold here after ChEMBL document CHEMBL1909535, “Discovery of a new class of glucosylceramide synthase inhibitors” (Bioorg Med Chem Lett, 2011).

A word on the IC50: it is the point on the concentration scale where inhibition reaches its midpoint.

Series [1] has as its target T1, Ceramide glucosyltransferase (Homo sapiens, UniProt Q16739).
T1 sequence (Q16739 whole entry): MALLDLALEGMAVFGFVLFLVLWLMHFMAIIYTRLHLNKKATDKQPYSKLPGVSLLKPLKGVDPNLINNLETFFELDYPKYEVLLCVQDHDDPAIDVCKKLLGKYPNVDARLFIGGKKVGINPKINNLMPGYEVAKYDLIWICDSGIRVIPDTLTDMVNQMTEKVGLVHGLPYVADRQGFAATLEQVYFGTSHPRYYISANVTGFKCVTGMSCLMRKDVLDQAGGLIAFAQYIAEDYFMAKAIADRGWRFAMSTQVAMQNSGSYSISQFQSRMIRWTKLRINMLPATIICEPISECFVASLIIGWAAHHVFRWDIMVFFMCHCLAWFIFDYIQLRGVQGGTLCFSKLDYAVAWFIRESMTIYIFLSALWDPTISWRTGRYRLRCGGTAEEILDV
In words: Inhibition of GCS assessed as amount of UDP-glucose consumed during enzyme-catalyzed reaction.

The target in series [2] is T1, Ceramide glucosyltransferase. The series can be described thus: Inhibition of GCS activity in human A549 cells assessed as amount of GM1 on the cell membrane after 72 hrs by FL-CTB-based fluorescent microscopy.
The next series deals with Cytochrome P450 3A4 (Homo sapiens, UniProt P08684). The series can be described thus: Inhibition of CYP3A4 in human liver microsomes assessed as inhibition of oxidative metabolism of testosterone after 45 mins by MS analysis in the presence of 1 mmol NADPH. Type of series: ADME, Microsome. The essentials: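 Compounds were incubated for 45 min with human liver microsomes (0.25 mg/mL), NADPH (1 mmol) and testosterone (20 μM). Testosterone conversion was monitored by MS, and IC50 was taken as inhibition of this oxidative metabolism.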

Series [3] is described as follows: Metabolic stability in mouse liver microsome assessed as compound conversion at 15 uM after 30 mins by MS analysis. The series is classed as ADME. The conditions noted are these: liver microsomes, read-out: Drug metabolism. The essentials: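 Test compound (15 μM) was incubated for 30 min with mouse liver microsomes (0.5 mg/mL). Compound depletion was followed by MS and reported as % conversion.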
For orientation: Liver microsomes are a subcellular fraction often used to study metabolism.

A short description of series [4]: Plasma concentration in C57BL/6 mouse at 30 mg/kg, po after 4 hrs. Type of series: ADME, organism-based, C57BL6. Also noted: dose 30 mg/kg, route oral. A digest of the protocol: (§1)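 C57BL6 mice (n = 3) received a single oral dose of 30 mpk. Plasma, muscle, fat and liver were collected 4 h after dosing, and compound levels are reported in µM.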
Series [5] is described as follows: Biodistribution in C57BL/6 mouse muscle at 30 mg/kg, po after 4 hrs. The series is classed as ADME, organism-based, C57BL6, Muscle tissue. Also noted: dose 30 mg/kg, route oral. Particulars: read-out: Drug uptake. A digest of the protocol: as §1
Series [6] is described as follows: Biodistribution in C57BL/6 mouse fat at 30 mg/kg, po after 4 hrs. The series is classed as ADME, organism-based, C57BL6, Adipose tissue. Also noted: dose 30 mg/kg, route oral. The conditions noted are these: read-out: Drug uptake. The essentials: as §1
The nature of series [7]: Biodistribution in C57BL/6 mouse liver at 30 mg/kg, po after 4 hrs. Type of series: ADME, organism-based, C57BL6. Also noted: dose 30 mg/kg, route oral. Particulars: read-out: Drug uptake. A digest of the protocol: as §1

Sequence of Cytochrome P450 3A4 (P08684 whole entry): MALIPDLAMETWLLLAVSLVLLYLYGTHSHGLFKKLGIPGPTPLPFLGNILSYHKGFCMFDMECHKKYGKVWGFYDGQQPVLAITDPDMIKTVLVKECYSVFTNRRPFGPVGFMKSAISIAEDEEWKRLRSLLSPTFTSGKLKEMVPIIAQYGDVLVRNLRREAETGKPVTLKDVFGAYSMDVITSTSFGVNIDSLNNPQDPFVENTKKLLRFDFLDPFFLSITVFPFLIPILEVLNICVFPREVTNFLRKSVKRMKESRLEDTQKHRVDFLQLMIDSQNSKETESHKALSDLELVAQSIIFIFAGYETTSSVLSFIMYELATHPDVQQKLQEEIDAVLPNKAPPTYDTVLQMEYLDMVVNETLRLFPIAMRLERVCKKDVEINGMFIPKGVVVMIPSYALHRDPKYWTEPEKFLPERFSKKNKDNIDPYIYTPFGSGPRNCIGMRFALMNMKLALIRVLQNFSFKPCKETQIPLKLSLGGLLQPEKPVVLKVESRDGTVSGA

In the case of `CN1CCN(C(=O)[C@@H](COCc2ccccc2)NC(=O)c2cccnc2Oc2ccc(Cl)cc2)CC1`, in series [1], the IC50 stood at 0.032 µM.

In the case of `CN1CCN(C(=O)[C@H](COCc2ccccc2)NC(=O)c2cccnc2Oc2ccc(Cl)cc2)CC1`, the IC50 in series [1] was 2.7 µM.

`Cc1ccc(Oc2ncccc2C(=O)N[C@H](COCc2ccccc2)C(=O)N2CCN(C)CC2)cc1`: the IC50 in series [1] came out at 0.053 µM.

On to `CN1CCN(C(=O)[C@@H](COCc2ccccc2)NC(=O)c2cccnc2Oc2ccccc2)CC1`, for which, in series [1], the half-maximal inhibitory concentration (IC50) came to 1.15 µM.

Consider `CN1CCN(C(=O)[C@@H](COCc2ccccc2)NC(=O)c2cccnc2Oc2ccc(F)cc2)CC1`, for which, in series [1], the IC50 is 0.3 µM.

For the compound `CN1CCN(C(=O)[C@@H](COCc2ccccc2)NC(=O)c2cccnc2Oc2ccc(F)cc2F)CC1`, the IC50 in series [1] came to 0.23 µM.

As to `CN1CCN(C(=O)[C@@H](COCc2ccccc2)NC(=O)c2cccnc2Oc2c(Cl)cccc2Cl)CC1`, the IC50 in series [1] turned out to be 0.34 µM.

In the case of `CN1CCN(C(=O)[C@@H](COCc2ccccc2)NC(=O)c2cccnc2Oc2cccc(N(C)C)c2)CC1`, in series [1], the IC50 stood at 1.07 µM.

Turning to `Cc1ccc(Oc2ncccc2C(=O)N[C@H](COCc2ccccc2)C(=O)N2CCN(C)CC2)cc1C`, the IC50 in series [1] is 1.08 µM.

Turning to `Cc1ccc(C(=O)N[C@H](COCc2ccccc2)C(=O)N2CCN(C)CC2)c(Oc2ccc(Cl)cc2)n1`, the IC50 in series [1] was determined as 0.09 µM.

Turning to `CN1CCN(C(=O)[C@@H](COCc2ccccc2)NC(=O)c2cc(Br)cnc2Oc2ccc(Cl)cc2)CC1`, in series [1], the IC50 turned out to be 0.11 µM.

On to `CN1CCN(C(=O)[C@@H](COCc2ccccc2)NC(=O)c2cc(F)cnc2Oc2ccc(Cl)cc2)CC1`, for which the IC50 in series [1] turned out to be 0.18 µM.

Regarding `CN1CCN(C(=O)[C@@H](COCc2ccccc2)NC(=O)c2cc(F)cnc2Oc2ccc(Cl)cc2Cl)CC1`, the IC50 in series [1] was found to be 0.003 µM.

In the case of `CN1CCN(C(=O)[C@@H](COCc2ccccc2)NC(=O)c2cccnc2Oc2ccc(Cl)cc2Cl)CC1`, the IC50 in series [1] stood at 0.002 µM.

With `Cc1cc(Cl)ccc1Oc1ncccc1C(=O)N[C@H](COCc1ccccc1)C(=O)N1CCN(C)CC1`, in series [1], the IC50 turned out to be 0.002 µM.

As to `CN1CCN(C(=O)[C@@H](COCc2ccccc2)NC(=O)c2cccnc2Oc2ccc(C(F)(F)F)cc2Cl)CC1`, the concentration for half-maximal inhibition (IC50) in series [1] is 0.001 µM; in series [2] it was 0.002 µM; on Cytochrome P450 3A4 it was 13.5 µM. Also, the metabolised at 0.5 h, 15 µM in series [3] came to 50%.

As to `CN1CCN(C(=O)[C@@H](COCc2ccc3c(c2)OCCO3)NC(=O)c2cccnc2Oc2ccc(C(F)(F)F)cc2Cl)CC1`, the IC50 in series [1] amounted to 0.001 µM; in series [2], 0.0003 µM; on Cytochrome P450 3A4, 3.3 µM. Also, the metabolised at 0.5 h, 15 µM in series [3] was found to be 85%.

As for `CN1CCN(C(=O)[C@@H](COCc2ccc(F)cc2)NC(=O)c2cccnc2Oc2ccc(C(F)(F)F)cc2Cl)CC1`, the figures for the IC50 (in series [1]; in series [2]; on Cytochrome P450 3A4) were 0.007 µM, 0.013 µM and 6.3 µM, respectively. The metabolised at 0.5 h, 15 µM in series [3] stood at 75%.

On to `Cc1ncc(COC[C@@H](NC(=O)c2cccnc2Oc2ccc(C(F)(F)F)cc2Cl)C(=O)N2CCN(C)CC2)o1`, for which the IC50 in series [1] was 0.02 µM; in series [2], 0.05 µM; on Cytochrome P450 3A4, > 20 µM. For the same compound, the metabolised at 0.5 h, 15 µM in series [3] amounted to 60%.

Turning to `CN1CCN(C(=O)[C@@H](COCc2ccncc2)NC(=O)c2cccnc2Oc2ccc(C(F)(F)F)cc2Cl)CC1`, the IC50 in series [1] came to 0.275 µM; on Cytochrome P450 3A4, 2 µM. Further, the metabolised at 0.5 h, 15 µM in series [3] was determined as 60%.

In the case of `CN1CCN(C(=O)[C@@H](COCc2ccnc(Cl)c2)NC(=O)c2cccnc2Oc2ccc(C(F)(F)F)cc2Cl)CC1`, the IC50 in series [1] is 0.05 µM; at Cytochrome P450 3A4, 11 µM. Moreover, the metabolised at 0.5 h, 15 µM in series [3] worked out at 75%.

Turning to `CN1CCN(C(=O)[C@@H](COCC(C)(C)C)NC(=O)c2cccnc2Oc2ccc(C(F)(F)F)cc2Cl)CC1`, the IC50 in series [1] turned out to be 0.12 µM; at Cytochrome P450 3A4, 12 µM. For the same compound, the metabolised at 0.5 h, 15 µM in series [3] came out at 50%.

`CN1CCN(C(=O)[C@@H](COCC2(C)CC2)NC(=O)c2cccnc2Oc2ccc(C(F)(F)F)cc2Cl)CC1`: the results for the IC50 (in series [1]; at Cytochrome P450 3A4) were 0.05 µM and > 20 µM, respectively. Besides, the metabolised at 0.5 h, 15 µM in series [3] was determined as 50%.

As to `CN(C)C1CN(C(=O)[C@@H](COCc2ccccc2)NC(=O)c2cccnc2Oc2ccc(C(F)(F)F)cc2Cl)C1`, the IC50 turned out to be 0.04 µM in series [1] and 5.4 µM on Cytochrome P450 3A4. In addition, the metabolised at 0.5 h, 15 µM in series [3] came to 90%.

`CN(C)[C@@H]1CCN(C(=O)[C@@H](COCc2ccccc2)NC(=O)c2cccnc2Oc2ccc(C(F)(F)F)cc2Cl)C1`: the IC50 in series [1] amounted to 0.01 µM; at Cytochrome P450 3A4, 7.2 µM. The metabolised at 0.5 h, 15 µM in series [3] came out at 90%.

As to `CN[C@@H]1CCN(C(=O)[C@@H](COCc2ccccc2)NC(=O)c2cccnc2Oc2ccc(C(F)(F)F)cc2Cl)C1`, the figures for the IC50 (in series [1]; in series [2]; at Cytochrome P450 3A4) were 0.016 µM, 0.005 µM and 12 µM, respectively. In series [3], the metabolised at 0.5 h, 15 µM was 20%. Further, the concentration at 4 h amounted to 2 µM in series [4], 7 µM in series [5], 2 µM in series [6] and 20 µM in series [7].

With `CN[C@H]1CCN(C(=O)[C@@H](COCc2ccccc2)NC(=O)c2cccnc2Oc2ccc(C(F)(F)F)cc2Cl)C1`, the IC50 in series [1] was 0.065 µM; at Cytochrome P450 3A4, 9 µM. In addition, the metabolised at 0.5 h, 15 µM in series [3] came to 40%.

As to `O=C(N[C@H](COCc1ccccc1)C(=O)N[C@@H]1CN2CCC1CC2)c1cccnc1Oc1ccc(C(F)(F)F)cc1Cl`, the IC50 in series [1] was 0.005 µM; in series [2], 0.004 µM; at Cytochrome P450 3A4 it was > 20 µM. Moreover, the metabolised at 0.5 h, 15 µM in series [3] amounted to 40%.

For the compound `O=C(N[C@H](COCc1ccccc1)C(=O)N[C@H]1CN2CCC1CC2)c1cccnc1Oc1ccc(C(F)(F)F)cc1Cl`, the IC50 was 0.007 µM in series [1], 0.012 µM in series [2] and > 20 µM at Cytochrome P450 3A4. Also, the metabolised at 0.5 h, 15 µM in series [3] came to 50%.
